# Compound activity from PubChem.
# PGC1a acetyl up: compounds raising PGC1a acetylation signal, primary screen, PGC1a modulator project, cell-based, U2OS, AlphaScreen, signal-increasing mode; AID 651723, 2012; activation, % at 15.6 µM; hit rate 0.21% among 350,000; overnight;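 active = every replicate reaching activation of at least 50%, whatever the mean replicate activation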;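 note: hits raise the AlphaScreen acetylation signal above neutral controls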
#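 Test system: U2OS cells expressing flag-PGC1a plus GCN5; Amount: 7000 U2OS cells per well; Compound: single test concentration per compound; Incubation: compound overnight at 37 °C, each detection step 1 h RT; Signal: AlphaScreen lysate read.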
# Numbers stand for hits; - = inactive. Only a selection was taken, and hits are over-represented in it overall.
SMILES,PGC1a acetyl up
CCS(=O)(=O)c1ccc2oc(Nc3ccccc3Br)nc2c1,-
O=C(N/N=C/c1ccc(OC2CSC2)cc1)c1ccc(CN2CCOCC2)cc1,-
O=C(CSc1nnnn1-c1ccc(F)cc1)NNC(=O)c1ccco1,-
COC(=O)C12OCC34C(CC5C(C)=C(O)C(=O)CC5(C)C3C(O)C1O)OC(=O)C(OC(=O)C=C(C)C)C24 (centres undefined),-
CN1CCN(C(=O)c2sc(=S)n(-c3ccccc3)c2N)CC1,-
Cc1cc(C)nc(N2CCC(C(=O)NCc3ccco3)CC2)n1,-
Cn1ncc2c(O/N=C(\N)c3ccc(C(F)(F)F)cc3)ncnc21,-
CCOC(=O)/C(=C\c1cccnc1)C(=O)c1cc(C(C)=O)c(Nc2ccccc2)s1,-
CCOC(=O)C1=C(CS(=O)(=O)c2ccccc2)NC(=O)NC1c1ccc(O)c(OC)c1 (centres undefined),-
CC(=O)Nc1ccc(Sc2ccc([N+](=O)[O-])o2)cc1,438
O=C(C1CCCO1)N1CCN(Cc2c(O)ccc3ccccc23)CC1 (centres undefined),191
CC(=O)Nc1ccc(NC(=O)CN(c2cccc([N+](=O)[O-])c2)S(C)(=O)=O)cc1,455
COc1ccc(NC(=O)CSC2CC(=O)N(c3ccc4c(c3)OCCO4)C2=O)cc1 (centres undefined),55
CCOC(=O)C1(Cc2cccc(Cl)c2)CCCN(C(=O)c2cccnc2)C1 (centres undefined),-
Cc1cccc(NC(=O)CCC(=O)N/N=C/c2ccc(O)cc2O)c1,51
Cc1noc(C)c1NC(=O)N(C)C[C@H]1Oc2c(NC(=O)c3nc4ccccc4s3)cccc2C(=O)N([C@H](C)CO)C[C@H]1C,-
CC(=O)c1cccc(NC(=S)NC(=O)c2ccc(Br)cc2)c1,-
CS(=O)(=O)c1nc(-c2ccccc2)cc(C(F)(F)F)n1,-
C[C@@H]1CCCCO[C@H](CN(C)C(=O)Cc2ccccc2)[C@H](C)CN([C@@H](C)CO)C(=O)c2cc(N(C)C)ccc2O1,-
CN1[C@@H]2CC(OC(=O)[C@H](CO)c3ccccc3)C[C@H]1[C@@H]1O[C@@H]12 (some centres undefined),-
N#C[C@@H]1[C@@H](c2ccc(-c3ccccc3)cc2)[C@@H](CO)N1C(=O)Cc1ccncc1,-
Cc1cc(C)cc(C(=O)Nc2ccc3[nH]c(=O)[nH]c3c2)c1,-
CC(C)NC(=O)c1c(O)c2ccccc2[nH]c1=O,97
COCCSc1ccccc1C(=O)Nc1cc(C)on1,-
Cc1ccc(NC(=O)Cn2ncc(Cl)c(Cl)c2=O)cc1S(=O)(=O)N1CCCCC1,90
SMILES,PGC1a acetyl up
OCC1(Cc2ccc(F)cc2F)CCCN(Cc2ccc(Cl)cc2)C1 (centres undefined),-
Cc1coc2cc3oc(=O)c(CCC(=O)NC4CC4)c(C)c3cc12,57
C[C@@H]1CN([C@H](C)CO)S(=O)(=O)c2ccc(C#CC3CCCC3)cc2O[C@H]1CN(C)C,52
COC(=O)C1=NN(C(=O)c2ccccc2)C(O)(c2ccc([N+](=O)[O-])cc2)C1 (centres undefined),115
CCCCN(C)C1CCN(C(=S)Nc2cccc(OC)c2)CC1,-
O=c1[nH]c(=O)c2[nH]c(=S)[nH]c2[nH]1,-
CCOC(=O)c1[nH]c2ccc(OC)cc2c1NC(=O)c1ccc2c(c1)OCO2,55
CC(C)CCC1=NN(C(=O)c2ccco2)C(O)(C(F)(F)F)C1 (centres undefined),-
CN=C1c2cc3cc(OC)ccc3n2CCN1Cc1ccccc1,83
C[C@H](CO)N1C[C@H](C)[C@H](CN(C)S(=O)(=O)c2ccccc2C#N)OCc2cnnn2CCCC1=O,-
COCC#Cc1ccc2c(c1)O[C@H](CN(C)C(=O)CN(C)C)[C@@H](C)CN([C@@H](C)CO)S2(=O)=O,-
Nc1cc2ccncc2c2ccccc12,-
Oc1ccc(Nc2nnc(-c3ccc(O)cc3)c3ccccc23)cc1,63
S=c1[nH]nc(-c2ccco2)n1/N=C/C(Cl)=C/c1ccccc1,65
O=C(CSc1nc2ccccc2c(=O)n1CC1CCCO1)N1CCN(c2ccccc2)CC1 (centres undefined),-
C[C@H]1CN([C@@H](C)CO)C(=O)CCCn2nncc2CO[C@@H]1CN(C)C(=O)c1ccc(N2CCN(C)CC2)cc1,-
